Experiments:
[1] = Metabolic stability in rat liver microsomes assessed as compound remaining at 10 uM after 1 hr in presence of NADPH; assay type: ADME; conditions: read-out: Stability
Summary of the method: (§1)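 Liver microsomes (rat or human) incubated with compound and NADPH for 1 h; percent of parent remaining. Table footnote gives 10 μM compound, 1 mM NADPH, 1 mg/mL protein; text gives 1 μM substrate, 1 mg/mL protein.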

Liver microsome [2] = test: Drug metabolism in rat liver microsomes assessed as 3-(trifluoromethyl)-benzenesulfonamide level after 1 hr in presence of NADPH; assay type: ADME
[3] = target: Voltage-dependent N-type calcium channel subunit alpha-1B (Homo sapiens, UniProt Q00975); test: Inhibition of Cav2.2-mediated calcium influx in HEK cells by FLIPR assay; assay type: cell-based, HEK293
Summary of the method: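 Cav2.2 calcium-influx FLIPR assay; compounds screened for percent inhibition at single concentration, active ones titrated for IC50; values averaged over n ≥ 3.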

[4] = Metabolic stability in human liver microsomes assessed as compound remaining at 10 uM after 1 hr in presence of NADPH; assay type: ADME; conditions: read-out: Stability; summary of the method: as §1
Liver microsome [5] = test: Drug metabolism in human liver microsomes assessed as 3-(trifluoromethyl)-benzenesulfonamide level after 1 hr in presence of NADPH; assay type: ADME
CYP3A4 = CYP3A4 (Homo sapiens, UniProt P08684); test: Inhibition of CYP3A4 (unknown origin) at 10 uM relative to control; assay type: ADME
hERG (KCNH2) = hERG (KCNH2) (Homo sapiens, UniProt Q12809); test: Displacement of [35S]MK-499 from human ERG at 10 uM relative to control; conditions: probe [35S]MK-499
Summary of the method: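 hERG binding assessed by displacement of [35S]MK-499; percent inhibition at 10 μM test compound.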

[6] = target: T1, Nuclear receptor subfamily 1 group I member 2 (Homo sapiens, UniProt O75469); test: Activation of PXR (unknown origin)
T1 sequence (O75469 whole entry): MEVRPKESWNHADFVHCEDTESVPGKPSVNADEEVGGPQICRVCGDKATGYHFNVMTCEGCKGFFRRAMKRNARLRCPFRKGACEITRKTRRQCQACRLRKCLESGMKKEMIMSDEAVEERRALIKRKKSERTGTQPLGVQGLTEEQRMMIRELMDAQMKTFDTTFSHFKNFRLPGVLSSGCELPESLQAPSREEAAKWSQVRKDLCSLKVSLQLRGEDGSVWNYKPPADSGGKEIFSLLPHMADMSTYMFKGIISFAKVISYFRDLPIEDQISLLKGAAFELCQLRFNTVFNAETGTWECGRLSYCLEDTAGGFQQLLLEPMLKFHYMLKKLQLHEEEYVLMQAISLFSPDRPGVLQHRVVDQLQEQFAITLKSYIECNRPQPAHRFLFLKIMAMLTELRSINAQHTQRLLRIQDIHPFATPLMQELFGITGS

[7] = Half life in rat at 3 mg/kg, po and 1 mg/kg, iv; assay type: ADME, organism-based; conditions: in vivo
Summary of the method: (§2)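 Rats dosed 3 mg/kg orally and 1 mg/kg intravenously; PK parameters derived from whole-blood concentrations. Normalized oral AUC given in μM·h·kg/mg, clearance in mL/min/kg, plus half-life and oral bioavailability.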

[8] = Oral bioavailability in rat at 3 mg/kg; assay type: ADME, organism-based; conditions: in vivo; summary of the method: as §2
Rattus norvegicus [9] = test: Antinociceptive activity in rat inflammatory pain model assessed as reversal of CFA-induced mechanical allodynia at 10 mg/kg, po after 3 hrs; assay type: functional
Summary of the method: (§3)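 Rats given intraplantar complete Freund's adjuvant in the hind paws to induce inflammatory pain; mechanical allodynia assessed 1 and 3 h after a single oral dose. Percent reversal per rat calculated as (postdose − predose)/(preinjury − predose), averaged over n = 6 rats.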

MDR1 (ABCB1) = MDR1 (ABCB1) (Homo sapiens, UniProt P08183); test: Activity at human MDR1 expressed in MDCK2 cells assessed as apparent permeability by LC/MS/MS analysis; assay type: ADME, cell-based, MDCK-II; conditions: MDCK-MDR1
Rattus norvegicus [10] = test: Antinociceptive activity in rat inflammatory pain model assessed as reversal of CFA-induced mechanical allodynia at 10 mg/kg, po after 1 hr; assay type: functional; summary of the method: as §3
[11] = Fraction unbound in 100% rat plasma; assay type: ADME, cell-free
Summary of the method: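 Unbound fraction measured in 100% rat plasma.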

Rattus norvegicus [12] = test: Normalized AUC in rat whole blood at 3 mg/kg, po; assay type: ADME, organism-based; parameters: dose 3 mg/kg, route oral; conditions: in vivo; summary of the method: as §2
[13] = Clearance in rat at 3 mg/kg, po and 1 mg/kg, iv; assay type: ADME, organism-based; conditions: in vivo; summary of the method: as §2
Rattus norvegicus [14] = test: Antinociceptive activity in rat inflammatory pain model assessed as reversal of CFA-induced mechanical allodynia at 30 mg/kg, po after 1 hr; assay type: functional; summary of the method: as §3
Rattus norvegicus [15] = test: Antinociceptive activity in rat inflammatory pain model assessed as reversal of CFA-induced mechanical allodynia at 30 mg/kg, po after 3 hrs; assay type: functional; summary of the method: as §3
Cytochrome P450 3A4 = Cytochrome P450 3A4 (Homo sapiens, UniProt P08684); test: Inhibition of CYP3A4 (unknown origin); assay type: ADME
Rattus norvegicus [16] = test: Normalized AUC in rat whole blood assessed as 3-(trifluoromethyl)-benzenesulfonamide level at 3 mg/kg, po; assay type: ADME, organism-based; parameters: dose 3 mg/kg, route oral; conditions: in vivo
Summary of the method: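 Rats given a single 3 mg/kg oral dose of parent; whole-blood levels of parent and sulfonamide metabolite followed over time, n = 2 rats. Metabolite AUC normalized to dose (μM·h·kg/mg).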

Voltage-dependent N-type calcium channel subunit alpha-1B, sequence (Q00975 whole entry): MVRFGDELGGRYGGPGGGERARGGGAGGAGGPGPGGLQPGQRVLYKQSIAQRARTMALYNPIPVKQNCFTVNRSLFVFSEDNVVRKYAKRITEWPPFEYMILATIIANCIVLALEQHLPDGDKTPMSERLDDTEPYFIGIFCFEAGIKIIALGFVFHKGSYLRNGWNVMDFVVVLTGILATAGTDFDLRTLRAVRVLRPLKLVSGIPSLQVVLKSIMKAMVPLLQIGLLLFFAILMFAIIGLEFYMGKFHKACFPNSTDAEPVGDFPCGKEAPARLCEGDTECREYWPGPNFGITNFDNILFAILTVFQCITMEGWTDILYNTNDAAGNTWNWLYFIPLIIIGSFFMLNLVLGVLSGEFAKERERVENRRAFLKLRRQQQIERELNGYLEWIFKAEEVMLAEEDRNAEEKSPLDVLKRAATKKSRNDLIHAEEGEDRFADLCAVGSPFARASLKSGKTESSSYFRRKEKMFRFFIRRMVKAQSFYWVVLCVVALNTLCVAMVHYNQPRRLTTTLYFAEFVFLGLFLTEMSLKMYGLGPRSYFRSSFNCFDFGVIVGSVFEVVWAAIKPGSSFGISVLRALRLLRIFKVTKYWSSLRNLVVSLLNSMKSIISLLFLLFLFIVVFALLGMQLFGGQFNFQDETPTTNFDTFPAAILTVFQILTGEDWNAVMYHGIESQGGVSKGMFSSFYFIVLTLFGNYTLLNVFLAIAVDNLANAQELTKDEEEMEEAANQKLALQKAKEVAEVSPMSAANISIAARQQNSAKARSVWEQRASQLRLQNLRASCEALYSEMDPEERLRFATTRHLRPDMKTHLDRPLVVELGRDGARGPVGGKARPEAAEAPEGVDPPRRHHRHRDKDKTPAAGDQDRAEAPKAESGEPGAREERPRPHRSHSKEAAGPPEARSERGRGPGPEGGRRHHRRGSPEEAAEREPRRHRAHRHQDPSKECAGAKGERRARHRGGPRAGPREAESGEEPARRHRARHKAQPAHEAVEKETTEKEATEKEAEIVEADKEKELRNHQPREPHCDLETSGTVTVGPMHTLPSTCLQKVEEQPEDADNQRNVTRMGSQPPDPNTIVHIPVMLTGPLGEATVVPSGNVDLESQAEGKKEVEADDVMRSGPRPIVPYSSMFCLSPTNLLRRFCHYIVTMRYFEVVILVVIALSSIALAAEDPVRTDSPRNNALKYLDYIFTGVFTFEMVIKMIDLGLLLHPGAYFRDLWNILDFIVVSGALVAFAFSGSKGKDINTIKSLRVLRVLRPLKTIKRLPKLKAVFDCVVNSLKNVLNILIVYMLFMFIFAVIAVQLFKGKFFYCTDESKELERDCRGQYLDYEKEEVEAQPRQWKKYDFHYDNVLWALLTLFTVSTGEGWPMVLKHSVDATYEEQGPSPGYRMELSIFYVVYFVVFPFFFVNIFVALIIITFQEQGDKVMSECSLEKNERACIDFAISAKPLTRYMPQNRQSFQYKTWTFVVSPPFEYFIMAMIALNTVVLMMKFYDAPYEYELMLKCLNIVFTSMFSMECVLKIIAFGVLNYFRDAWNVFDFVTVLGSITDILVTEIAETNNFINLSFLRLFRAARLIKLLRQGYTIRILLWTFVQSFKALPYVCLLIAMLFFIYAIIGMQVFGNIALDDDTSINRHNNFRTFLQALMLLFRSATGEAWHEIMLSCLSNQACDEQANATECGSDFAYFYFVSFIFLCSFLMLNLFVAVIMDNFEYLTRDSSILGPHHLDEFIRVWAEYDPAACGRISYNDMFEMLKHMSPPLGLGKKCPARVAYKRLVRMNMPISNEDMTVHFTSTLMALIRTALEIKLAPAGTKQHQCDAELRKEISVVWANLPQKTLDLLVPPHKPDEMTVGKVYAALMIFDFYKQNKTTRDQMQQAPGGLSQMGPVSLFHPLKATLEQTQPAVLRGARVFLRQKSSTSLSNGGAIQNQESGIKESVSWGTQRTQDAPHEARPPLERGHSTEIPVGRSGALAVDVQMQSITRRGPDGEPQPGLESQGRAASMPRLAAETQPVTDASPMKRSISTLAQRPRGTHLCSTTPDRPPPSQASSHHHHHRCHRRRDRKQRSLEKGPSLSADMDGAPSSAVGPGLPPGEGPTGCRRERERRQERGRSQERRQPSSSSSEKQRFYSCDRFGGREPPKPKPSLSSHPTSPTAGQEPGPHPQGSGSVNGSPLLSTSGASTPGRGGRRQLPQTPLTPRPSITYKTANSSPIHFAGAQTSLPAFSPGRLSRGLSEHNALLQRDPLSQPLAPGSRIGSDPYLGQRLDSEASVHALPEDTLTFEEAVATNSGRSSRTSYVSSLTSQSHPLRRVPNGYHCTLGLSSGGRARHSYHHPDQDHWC
hERG (KCNH2), sequence (Q12809 whole entry): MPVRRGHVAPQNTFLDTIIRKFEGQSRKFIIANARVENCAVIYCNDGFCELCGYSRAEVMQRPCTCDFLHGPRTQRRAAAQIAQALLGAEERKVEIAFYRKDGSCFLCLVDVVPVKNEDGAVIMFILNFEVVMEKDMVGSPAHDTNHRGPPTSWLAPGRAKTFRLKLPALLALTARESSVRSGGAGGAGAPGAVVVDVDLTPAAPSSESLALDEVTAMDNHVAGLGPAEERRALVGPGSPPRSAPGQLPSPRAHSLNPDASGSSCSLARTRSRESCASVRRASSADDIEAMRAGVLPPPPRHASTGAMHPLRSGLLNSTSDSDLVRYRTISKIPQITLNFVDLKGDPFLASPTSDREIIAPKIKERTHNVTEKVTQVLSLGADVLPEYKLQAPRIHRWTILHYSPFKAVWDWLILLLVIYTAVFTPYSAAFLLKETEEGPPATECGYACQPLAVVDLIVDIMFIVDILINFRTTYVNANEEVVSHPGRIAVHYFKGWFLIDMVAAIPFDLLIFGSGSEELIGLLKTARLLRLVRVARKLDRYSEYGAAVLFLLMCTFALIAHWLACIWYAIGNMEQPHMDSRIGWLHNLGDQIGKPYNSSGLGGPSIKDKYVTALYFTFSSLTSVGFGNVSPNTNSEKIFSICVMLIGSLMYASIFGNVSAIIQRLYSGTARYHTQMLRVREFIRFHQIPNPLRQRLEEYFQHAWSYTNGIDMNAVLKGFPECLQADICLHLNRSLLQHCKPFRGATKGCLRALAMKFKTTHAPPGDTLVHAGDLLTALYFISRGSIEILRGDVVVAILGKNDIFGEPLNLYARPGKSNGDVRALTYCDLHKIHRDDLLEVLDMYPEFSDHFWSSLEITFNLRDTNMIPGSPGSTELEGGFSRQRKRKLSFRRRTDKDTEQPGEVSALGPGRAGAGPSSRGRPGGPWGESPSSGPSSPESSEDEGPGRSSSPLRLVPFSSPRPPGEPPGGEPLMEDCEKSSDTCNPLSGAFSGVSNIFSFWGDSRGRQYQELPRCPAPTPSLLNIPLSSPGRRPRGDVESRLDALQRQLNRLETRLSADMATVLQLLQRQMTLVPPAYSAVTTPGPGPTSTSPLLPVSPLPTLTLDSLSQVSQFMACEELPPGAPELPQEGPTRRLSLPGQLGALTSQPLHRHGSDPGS
CYP3A4, sequence (P08684 whole entry): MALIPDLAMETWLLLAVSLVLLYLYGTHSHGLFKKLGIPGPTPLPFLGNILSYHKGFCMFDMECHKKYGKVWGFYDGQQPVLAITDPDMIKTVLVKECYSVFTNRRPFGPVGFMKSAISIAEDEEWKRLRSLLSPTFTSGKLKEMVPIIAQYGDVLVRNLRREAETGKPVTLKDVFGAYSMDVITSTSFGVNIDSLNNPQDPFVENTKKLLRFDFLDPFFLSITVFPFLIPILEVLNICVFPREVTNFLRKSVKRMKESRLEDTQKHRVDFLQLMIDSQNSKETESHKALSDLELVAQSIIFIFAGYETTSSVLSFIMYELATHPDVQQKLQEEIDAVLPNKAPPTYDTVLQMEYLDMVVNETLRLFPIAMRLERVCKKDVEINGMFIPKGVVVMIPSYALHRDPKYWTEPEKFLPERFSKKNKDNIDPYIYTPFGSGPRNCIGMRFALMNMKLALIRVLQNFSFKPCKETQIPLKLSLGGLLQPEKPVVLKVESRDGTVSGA
Cytochrome P450 3A4, sequence (P08684 whole entry): as above

remaining at 1 h, 10 µM [1]	Drug metabolism (Liver microsome [2])	IC50 [3]	remaining at 1 h, 10 µM [4]	Drug metabolism (Liver microsome [5])	inhibition at 10 µM (CYP3A4)	EC50 [6]	Structure (SMILES)	other results
		21 nM			75%	2.8 µM	CS(=O)(=O)c1ccc(C(=O)N2CCC(N(C3CC3)S(=O)(=O)c3cccc(C(F)(F)F)c3)CC2)c(C(F)(F)F)c1	inhibition at 10 µM (hERG (KCNH2)): 58%
		670 nM			59%	5 µM	CS(=O)(=O)c1ccc(C#N)cc1C(=O)N1CCC(N(C2CC2)S(=O)(=O)c2cccc(C(F)(F)F)c2)CC1	inhibition at 10 µM (hERG (KCNH2)): 41%
		27 nM			78%	4.3 µM	CS(=O)(=O)c1cc(C(F)(F)F)ccc1C(=O)N1CCC(N(C2CC2)S(=O)(=O)c2cccc(C(F)(F)F)c2)CC1	inhibition at 10 µM (hERG (KCNH2)): 43%
		390 nM			60%	> 10 µM	NC(=O)c1ccc(C(=O)N2CCC(N(C3CC3)S(=O)(=O)c3cccc(C(F)(F)F)c3)CC2)c(OC(F)(F)F)c1	inhibition at 10 µM (hERG (KCNH2)): 41%
	0.01 µM			0.03 µM	75%		CS(=O)(=O)c1ccc(F)cc1C(=O)N1CCC(N(C2CC2)S(=O)(=O)c2cccc(C(F)(F)F)c2)CC1	Efficacy (Rattus norvegicus [9]): 38%; Efficacy (Rattus norvegicus [10]): 43%

Further lines, the molecule ahead of its results:

Structure (SMILES)	remaining at 1 h, 10 µM [1]	Drug metabolism (Liver microsome [2])	IC50 [3]	remaining at 1 h, 10 µM [4]	Drug metabolism (Liver microsome [5])	inhibition at 10 µM (CYP3A4)	EC50 [6]	other results
CS(=O)(=O)c1ccc(C(=O)N2CCC3(CCN(S(=O)(=O)c4cccc(C(F)(F)F)c4)CC3)C2)c(C(F)(F)F)c1	3.8%	0.18 µM	310 nM	4.2%	5.13 µM			
CS(=O)(=O)c1ccc(F)cc1C(=O)N1CCC2(CCN(S(=O)(=O)c3cccc(C(F)(F)F)c3)CC2)C1			190 nM					
CC(C)(C1CCN(C(=O)c2ccc(S(C)(=O)=O)cc2OC(F)(F)F)CC1)S(=O)(=O)c1cccc(C(F)(F)F)c1	73%		92 nM	62%			> 30 µM	half-life [7]: 138 min; bioavailability [8]: 95%; Efficacy (Rattus norvegicus [9]): 30%; Papp (MDR1 (ABCB1)): 35 ×10⁻⁶ cm/s; Efficacy (Rattus norvegicus [10]): 21%; fraction unbound [11]: 0.013; AUC/dose (Rattus norvegicus [12]): 0.97 µM·kg·h/mg; clearance [13]: 27 mL/min/kg
NS(=O)(=O)c1cccc(C(F)(F)F)c1			> 10000 nM					bioavailability [8]: 46%; Efficacy (Rattus norvegicus [14]): 53%; AUC/dose (Rattus norvegicus [12]): 111 µM·kg·h/mg; Efficacy (Rattus norvegicus [15]): 44%; clearance [13]: 0.31 mL/min/kg
CC(C)(C1CCN(C(=O)c2cc(F)ccc2S(C)(=O)=O)CC1)S(=O)(=O)c1cccc(C(F)(F)F)c1	68%		510 nM	64%			2.5 µM	bioavailability [8]: 24%; Efficacy (Rattus norvegicus [9]): 49%; Efficacy (Rattus norvegicus [14]): 57%; Papp (MDR1 (ABCB1)): 35 ×10⁻⁶ cm/s; Efficacy (Rattus norvegicus [10]): 36%; IC50 (Cytochrome P450 3A4): 10 µM; fraction unbound [11]: 0.068; AUC/dose (Rattus norvegicus [12]): 0.27 µM·kg·h/mg; Efficacy (Rattus norvegicus [15]): 54%; clearance [13]: 29 mL/min/kg
CC(C1CCN(C(=O)c2ccc(S(C)(=O)=O)cc2OC(F)(F)F)CC1)S(=O)(=O)c1cccc(C(F)(F)F)c1 (stereo in doubt; 30 en-2)			370 nM					
CN(C1CCN(C(=O)c2ccccc2S(C)(=O)=O)CC1)S(=O)(=O)c1cccc(C(F)(F)F)c1	18%	0.08 µM	460 nM	26%	0.95 µM			
CC(C1CCN(C(=O)c2ccc(S(C)(=O)=O)cc2OC(F)(F)F)CC1)S(=O)(=O)c1cccc(C(F)(F)F)c1 (stereo in doubt; 30 en-1)			88 nM					
C[C@H]1[C@H](N(C2CC2)S(=O)(=O)c2cccc(C(F)(F)F)c2)CN1C(=O)c1ccc(S(C)(=O)=O)cc1Cl (racemic)	4.7%	0.11 µM	48 nM	5.3%	0.83 µM			AUC/dose (Rattus norvegicus [12]): 0.017 µM·kg·h/mg; AUC/dose (Rattus norvegicus [16]): 64 µM·kg·h/mg
CCN(C1CCN(C(=O)c2ccccc2OC(F)(F)F)CC1)S(=O)(=O)c1cccc(C(F)(F)F)c1	3.4%	0.08 µM	470 nM	30%	1.16 µM			
